Compounds with a hit are over-represented: about 3% of the library has one in this group of screens.
M4 PAM: human M4 muscarinic receptor positive allosteric modulators, primary screen, CHO-K1 cells, Fluo-8 calcium fluorescence; Muscarinic acetylcholine receptor M4 (Homo sapiens), P08173; CHO-K1 hM4/Gqi5, ACh EC20; 0% = ACh EC20, 100% = maximal ACh; activation, % at 3 µM; 360,000 tested, 0.4% active; AID 624126, 2012;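 active means activation above its plate's cutoff, the mean activation of sample wells plus 3 SD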
Target sequence (P08173 whole entry, looked up): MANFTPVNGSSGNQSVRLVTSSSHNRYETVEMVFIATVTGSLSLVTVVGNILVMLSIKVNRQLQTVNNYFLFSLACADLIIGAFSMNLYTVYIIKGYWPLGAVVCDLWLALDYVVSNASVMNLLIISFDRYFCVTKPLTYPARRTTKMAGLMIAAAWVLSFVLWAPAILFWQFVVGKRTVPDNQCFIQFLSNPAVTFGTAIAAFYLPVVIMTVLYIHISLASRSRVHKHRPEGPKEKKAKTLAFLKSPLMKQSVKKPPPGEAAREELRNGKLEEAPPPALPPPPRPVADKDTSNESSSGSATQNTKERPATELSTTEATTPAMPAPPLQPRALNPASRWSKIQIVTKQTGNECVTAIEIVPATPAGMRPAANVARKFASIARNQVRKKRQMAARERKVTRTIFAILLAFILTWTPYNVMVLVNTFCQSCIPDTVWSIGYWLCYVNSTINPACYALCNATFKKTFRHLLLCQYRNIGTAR
TAAR1 ag: human TAAR1 agonists, primary screen, Fluo-8 calcium fluorescence, CHO RD-HGA16 cells. Trace amine-associated receptor 1 (Homo sapiens), Q96RJ0. vehicle wells 0%, saturating PEA agonist 100%. activation, % at 3 µM. 360,000 tested, 0.99% active. AID 624467, 2012;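 active means activation above the mean activation of all test compounds in the run plus 3 SD, cut at about 38% in these data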
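System: CHO-derived RD-HGA16 cells with stable Gα16 and human TAAR1. Times: 17-24 h plating, Fluo-8 75 min 37 °C, 30 min RT. Measured by: calcium-sensitive Fluo-8 signal, excitation 470-495, emission 515-575 nm. Read-out basis: % activation relative to PEA EC100 response. Control set: DMSO and PEA EC100. Repeats: no replicates (n 1).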
CHRM4 antagonist: human M4 muscarinic receptor antagonists, primary screen, CHO cells, Fluo-8 calcium fluorescence; CHO-hM4 cells, ACh EC80; inhibition, % at 3 µM; 360,000 tested, 0.73% active;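 active means inhibition above its plate's cutoff, the mean inhibition of sample wells plus 3 SD, cut at about 27% in these data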;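 further: 0% = acetylcholine EC80 with DMSO and 100% = DMSO without agonist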
M4 ag: human M4 muscarinic receptor agonists, primary screen, CHO-K1 cells, Fluo-8 calcium fluorescence | activation, % at 3 µM | 360,000 tested, 0.14% active | CHO-K1 hM4/Gqi5; vehicle 0%, full acetylcholine response 100% | Muscarinic acetylcholine receptor M4 (Homo sapiens), P08173 | AID 624127, 2012;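 active means activation above the run mean over all test wells plus 3 SD, cut at about 32% in these data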;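 further: peak over basal fluorescence ratio per well then scaled between controls; 0% = DMSO wells and 100% = acetylcholine at EC100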
TAAR1 antag: human TAAR1 antagonists, primary screen, Fluo-8 calcium fluorescence, CHO RD-HGA16 cells; Trace amine-associated receptor 1 (Homo sapiens), Q96RJ0; 360,000 tested, 1.5% active; antagonist; AID 624466, 2012; inhibition, % at 3 µM;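 active means inhibition above a per-plate cutoff, the mean inhibition of test compounds on that plate plus 3 SD, cut at about 49% in these data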;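 further: 0% = DMSO plus EC80 beta-PEA response and 100% = DMSO alone without agonist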
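Test system: RD-HGA16 CHO cells with stable hTAAR1 and Gα16 / Probe or stimulus: EC80 β-phenethylamine stimulus / Times: seeding 17-24 h prior, 75-min 37 °C, 30-min RT dye loading / Detection: Fluo-8 calcium-sensitive fluorescence / Read-out basis: % inhibition scaled between DMSO and EC80 PEA controls / Repeats: singlicate, one well per test compound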
nonsel antag count: nonselective antagonists in TAAR1 counter-screen cells, counter-screen for hTAAR1 antagonist project, cell-based, fluorescence, calcium. 2,400 tested, 77% active. inhibition, % at 3 µM. shares compounds with TAAR1 antag. counterscreen cell line, antagonist mode; in the data active means inhibition above about 22%;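 further: CHO-Ga16 host cells stimulated with ATP at an EC80 level; 0% = agonist EC80 plus vehicle and 100% = vehicle without agonist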
TAAR1 ant conf: human TAAR1 antagonists, retest of hits, confirmation, cell-based, fluorescence; shares compounds with TAAR1 antag; TAAR1-expressing cells, fluorescence antagonist read-out; inhibition, % at 3 µM; 2,400 tested, 40% active; AID 651785, 2012; in the data active means inhibition above about 49%;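 further: CHO-Ga16 host cells challenged with agonist PEA near its EC80; 0% = agonist at EC80 plus vehicle and 100% = vehicle with no agonist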
Ga16 ag counter: calcium activation in Ga16-expressing cells, counter-screen for TAAR1 antagonist project, cell-based, fluorescence. shares compounds with TAAR1 antag. agonist counterscreen. activation, % at 3 µM. 2,400 tested, 18% active; in the data active means activation above about 12%;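 further: 0% = vehicle wells and 100% = saturating stimulus response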
TAAR1 ag count: TAAR1 activation by candidate antagonists – cell-based, fluorescence, counter-screen for TAAR1 antagonist project; shares compounds with TAAR1 antag; hTAAR1 cell line, agonist mode; activation, % at 3 µM; 2,400 tested, 2% active; AID 651955, 2012; in the data active means activation above about 37%;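 further: CHO cells stably expressing TAAR1 with calcium dye readout; 0% = DMSO vehicle and 100% = full agonist response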
* hit, by the source's call; x = not tested or not shown.

SMILES	M4 PAM	TAAR1 ag	CHRM4 antagonist	M4 ag	TAAR1 antag	nonsel antag count	TAAR1 ant conf	Ga16 ag counter	TAAR1 ag count
Cc1ccc(NC(=O)COC(=O)Cn2cnc3c2c(=O)n(C)c(=O)n3C)cc1	4	0	-15	2	2	x	x	x	x
COc1cccc(S(=O)(=O)N(C)C[C@H]2OCc3cnnn3CCCC(=O)N([C@@H](C)CO)C[C@@H]2C)c1	4	2	-11	0	11	x	x	x	x
CC(=NNc1cc(C)c2ccccc2n1)c1ccccn1	x	15	x	x	38	x	x	x	x
COc1ccc(CCNC2=C(Cl)C(=O)N(CCc3ccccc3)C2=O)cc1OC	-9	13	5	12	74*	38*	46	8	4
CC(C)(C)c1ccc(SC2=C[C@@]3(O)CC[C@@H](O)[C@@](Sc4ccc(C(C)(C)C)cc4)(C2=O)[C@H]3O)cc1	-11	4	25	12	73*	33*	40	2	-2
CC(=O)c1cccc(NC(=O)c2ccc3ccccc3c2)c1	-9	20	-4	10	37	x	x	x	x
CC(=O)c1cccc(NC(=O)c2cccc3c(-c4cccnc4)coc23)c1	-7	17	12	20	75*	31*	52*	11	10
COc1ccc(C2CC(=O)C(c3ccc(F)cc3)=CN2Cc2ccccc2)cc1 (stereo unspecified)	x	-1	x	x	41	x	x	x	x
CSc1nc2nccc(-c3ccc(-c4ccccc4)cc3)n2n1	1	5	2	-1	8	x	x	x	x
CCOC(=O)[C@@H]1CSCCS(=O)(=O)N1C(=O)[C@H](Cc1ccccc1)NC(=O)OC(C)(C)C	x	1	x	x	7	x	x	x	x
CC(=O)Nc1ccc(NC2=C(Cl)C(=O)c3ccccc3C2=O)cc1	x	-4	x	x	65*	40*	47	-3	-6
CCC(C)Nc1ncnc2c1cnn2Cc1ccc(Cl)cc1 (stereo unspecified)	-7	4	-13	13	55*	17	35	13*	18
COc1ccc(N2C(=O)CC(Cc3ccccc3)C2=O)cc1 (stereo unspecified)	5	5	4	2	-9	x	x	x	x
CC(C)(COC(=O)c1ccccc1)N1CC2CCC(C1)O2	8	-1	-16	0	5	x	x	x	x
CCc1ccc(NC(=O)C2=CC(c3ccc(OC)c(OC)c3)=NS(=O)(=O)N2C)cc1	-9	6	-4	17	68*	33*	37	7	7
CCOC(=O)C1=C(C)NC(C)=C(C(=O)OCC)C1C(=O)OCC(=O)NC1CCCCC1	3	18	18	14	61*	27*	52*	10	16
COc1ccc(-c2nc(C#N)c(NCc3ccccc3Cl)o2)cc1	2	16	-1	0	53*	4	7	1	6
CCOc1ccccc1N(CC(=O)Nc1cccc(OC)c1)S(=O)(=O)c1ccccc1	-7	1	-6	8	52*	16	28	2	0
CCOC(=O)c1c(C)[nH]c(C(=O)OCC(=O)Nc2sccc2C(N)=O)c1C	-11	19	13	19	72*	39*	53*	17*	17
Cc1ccc(C(C)C)c(OCCN(C)C)c1	-13	7	13	1	10	x	x	x	x
COc1cccc(CNC(=O)CCn2c(=O)c3cccn3c3cccnc32)c1	-1	1	8	2	-7	x	x	x	x
COc1ccccc1N1CCN(C(=O)c2oc3ccc(F)cc3c2C)CC1	-22	12	-3	15	53*	26*	51*	7	7
CCOc1ccc(C(=O)N/N=C/c2cc([N+](=O)[O-])cs2)cc1	-1	1	3	0	10	x	x	x	x
CCCc1nc2cc(C)c(Br)c(C)n2c1Cc1ccccc1OC	11	2	-2	-1	-7	x	x	x	x
CCCCN(C1CCS(=O)(=O)C1)S(=O)(=O)c1ccc(OC)cc1 (stereo unspecified)	-3	0	3	1	1	x	x	x	x
SMILES	M4 PAM	TAAR1 ag	CHRM4 antagonist	M4 ag	TAAR1 antag	nonsel antag count	TAAR1 ant conf	Ga16 ag counter	TAAR1 ag count
CC(=O)Nc1ccc(NC(=O)COc2cccc3c2OC(C)(C)C3)cc1	-1	2	10	1	-1	x	x	x	x
N#Cc1c(N)[nH]c(C(=O)c2ccccc2)c1-c1ccccc1Br	-1	20	-10	7	12	x	x	x	x
COc1ccc(CSc2ccc(-c3nc4ccccn4c3NCc3ccccc3)cc2OC)cc1	-8	18	16	9	71*	30*	48	4	9
CCN(CC)CCCN(C(=O)c1ccccc1C)c1nc(-c2ccc(OC)cc2)cs1	0	1	-4	1	-5	x	x	x	x
C[C@@H]1CN([C@H](C)CO)S(=O)(=O)c2ccc(C#CC3CCCC3)cc2O[C@H]1CN(C)C(=O)Cc1ccccc1	-7	10	-4	6	43	x	x	x	x
Cc1ccc(NC(=O)CN(C)C(=O)c2cc(-c3ccco3)nc3ccccc23)cc1	4	11	-2	5	1	x	x	x	x
O=C1NC[C@H](c2ccccc2)OC(=O)[C@H](Cc2ccc(F)cc2)C/C=C\C[C@@H]1CC(=O)N(CCO)Cc1ccccc1	-2	32	-6	6	77*	32*	47	9	7
COc1cc(OC)cc(C(=O)Nc2cccc(-c3ccc(N4CCOCC4)nn3)c2)c1	5	11	-16	3	55*	35*	39	6	8

From PubChem BioAssay
